The source of these data is ChEMBL document CHEMBL1124704, “Synthesis and immunosuppressive activity of some side-chain variants of mycophenolic acid” (J Med Chem, 1990).

Test [1] relates to Mus musculus. Briefly: The compound was tested in vivo for inhibition of plaques per million after 25 mg/kg oral administration in mice. The test is classed as functional.
The test system of test [2] is Mus musculus. The test is described as follows: In vivo total no of plaques in spleen was determined after 50 mg/kg oral administration in mice. The test is classed as functional.
Test [3] relates to Mus musculus. The test is described as follows: In vivo antibody response to sheep red blood cells(SRBC) by plaque-forming cells in the spleen (PFC/spleen) after 100 mg/kg oral administration in mice. The test is classed as functional.
Test [4] in a line: In vitro inhibition of human lymphocyte proliferation in response to staphylococcus protein A(SPA) was determined. The test is classed as functional.
The nature of test [5]: In vitro inhibition of human lymphocyte proliferation in response to pokeweed mitogen(PWM) was determined. The class given is functional.
The subject of test [6] is Mus musculus. The test is described as follows: The compound was tested in vivo for inhibition of plaques per million after 100 mg/kg oral administration in mice. The test is classed as functional.
Test [7] relates to Mus musculus. Briefly: In vivo antibody response to sheep red blood cells by plaque-forming cells in the spleen (PFC/spleen) after 25 mg/kg oral administration in mice. The class given is functional.
In test [8] the test system is Mus musculus. The test is described as follows: The compound was tested in vivo for inhibition of plaques per million after 50 mg/kg oral administration in mice. The class given is functional.
For test [9], the target named is Inosine-5'-monophosphate dehydrogenase 1 (Homo sapiens, UniProt P20839). Briefly: In vitro inhibition of inosine Inosine-5'-monophosphate dehydrogenase. The gist of the method: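 IMPD came from a MOLT-4 cell lysate: five freeze-thaw cycles, then the high-speed (ca. 31000g) supernatant was kept. Assay in 50 mM potassium phosphate pH 7.4 with 10 μM [¹⁴C]IMP, 0.3 mM NAD, 0.1 M KCl and 1 mM EDTA, 25 min at 37 °C. Stopped with HClO₄; IMP/XMP quantified by anion-exchange HPLC with radioflow detection. Five concentrations, 0.02–5.0 μg/mL; IC₅₀ determined graphically.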

Test [10] relates to Mus musculus. Briefly: In vivo inhibition of plaque-forming cells in the spleen (PFC/spleen) after 100 mg/kg oral administration in mice. The test is classed as functional.
The subject of test [11] is Mus musculus. The test is described as follows: In vivo inhibition of plaque-forming cells in the spleen (PFC/spleen) after 40 mg/kg oral administration in mice. The test is classed as functional.
Test [12] has as its system Mus musculus. The test is described as follows: In vivo antibody response to sheep red blood cells(SRBC) by plaque-forming cells in the spleen (PFC/spleen) after 50 mg/kg oral administration in mice. The test is classed as functional.
Test [13] is described as follows: In vitro inhibition of human lymphocyte proliferation in response to phytohemagglutininin (PHA) was determined. The test is classed as functional.
The subject of test [14] is Mus musculus. Briefly: In vivo total no of plaques in spleen was determined after 25 mg/kg oral administration in mice. The test is classed as functional.
The subject of test [15] is Mus musculus. Briefly: In vivo inhibition of plaque-forming cells in the spleen (PFC/spleen) after 25 mg/kg oral administration in mice. The class given is functional.
Test [16] concerns Mus musculus. The test is described as follows: The compound was tested in vivo for inhibition of plaques per million after 40 mg/kg oral administration in mice. The test is classed as functional.
Test [17] deals with Mus musculus. Briefly: In vivo antibody response to sheep red blood cells(SRBC) by plaque-forming cells in the spleen (PFC/spleen) after 40 mg/kg oral administration in mice. The test is classed as functional.
Test [18] deals with Mus musculus. Briefly: The compound was tested in vivo for inhibition of plaque-forming cells in the spleen (PFC/spleen) after 50 mg/kg oral administration in mice. The test is classed as functional.
Test [19] relates to Mus musculus. Briefly: In vivo total no of plaques in spleen was determined after 100 mg/kg oral administration in mice. The test is classed as functional.
Test [20] has as its system Mus musculus. Briefly: (§1) In vivo antibody response to sheep red blood cells(SRBC) by plaques per million after 25 mg/kg oral administration in mice. The test is classed as functional.
Test [21] concerns Mus musculus. Described as §1. The test is classed as functional. This is another data set of the same source.
Test [22] concerns Mus musculus. The test is described as follows: In vivo antibody response to sheep red blood cells(SRBC) by plaque-forming cells in the spleen (PFC/spleen) after 25 mg/kg oral administration in mice. The class given is functional.
The subject of test [23] is Mus musculus. The test is described as follows: In vivo for antibody response to sheep red blood cells(SRBC) by plaque-forming cells in the spleen (PFC/spleen) after 25 mg/kg oral administration in mice. The test is classed as functional.
The subject of test [24] is Mus musculus. Briefly: In vivo inhibition of plaques per million after 25 mg/kg oral administration in mice. The test is classed as functional.

One may read the inhibition in vivo as the change of the read-out against control, counted positive when it falls. What is called IC50 is the point on the concentration scale where inhibition reaches its midpoint. A lower IC50 goes with inhibition by little substance. Usually Inhibition stands for how much of the control response was suppressed.

Molecules are shown by their SMILES. Where “and” joins values, the source holds several entries; their conditions need not be identical. Equal values may be shown once.

Inosine-5'-monophosphate dehydrogenase 1, sequence (P20839 whole entry): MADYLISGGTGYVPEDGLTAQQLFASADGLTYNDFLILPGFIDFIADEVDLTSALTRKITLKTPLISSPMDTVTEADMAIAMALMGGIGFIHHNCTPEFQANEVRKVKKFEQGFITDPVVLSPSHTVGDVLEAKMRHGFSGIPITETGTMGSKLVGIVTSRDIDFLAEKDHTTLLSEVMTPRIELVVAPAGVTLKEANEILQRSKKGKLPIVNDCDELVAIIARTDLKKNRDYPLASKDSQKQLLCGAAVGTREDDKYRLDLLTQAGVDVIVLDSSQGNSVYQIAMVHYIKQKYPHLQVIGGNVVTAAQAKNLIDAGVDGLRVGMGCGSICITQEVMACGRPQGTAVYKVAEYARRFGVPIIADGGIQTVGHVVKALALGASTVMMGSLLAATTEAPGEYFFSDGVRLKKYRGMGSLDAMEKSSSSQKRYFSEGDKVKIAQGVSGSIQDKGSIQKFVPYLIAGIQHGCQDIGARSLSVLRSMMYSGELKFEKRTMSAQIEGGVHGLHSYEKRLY

With `COc1c(C)c2c(c(O)c1CC=C=C(C)CCC(=O)O)C(=O)OC2`, the inhibition in vivo at 25 mg/kg in [1] came to 16%; in test [15] (Mus musculus, Spleen, po) it was 18%. Moreover, the PPM in [2] was 657; in test [14], 630 and 583; in test [19] it was 114. In addition, the PFC/spleen in test [3] was determined as 17000; in [7] it was 96583; in test [12], 112416; in [17] it was 99333. For the same molecule, the IC50 in test [4] worked out at 0.15 µM; in test [5], 0.35 µM; in test [9], 1.2 µM; in test [13], 0.35 µM. Besides, the inhibition in vivo at 100 mg/kg in test [6] is 79%; in test [10], 80%. Besides, the inhibition in vivo at 50 mg/kg in test [8] was -20%; in test [18] it was -33%. Further, the inhibition in vivo at 40 mg/kg in [11] turned out to be 15%; in test [16], 22%.

As for `COc1c(C)c2c(c(O)c1CC1C(Br)(Br)C1(C)CCC(=O)O)C(=O)OC2` (stereo unspecified), the IC50 in test [4] was greater than 10 µM; in test [5], greater than 10 µM; in test [9] it was 3.1 µM; in [13], 4.4 µM.

`COc1c(C)c2c(c(O)c1CC#CCCCC(=O)O)C(=O)OC2`: the IC50 in test [4] was greater than 10 µM; in test [5] it was 6 µM; in test [9], 2.5 µM; in test [13], 6 µM.

With `COc1c(C)c2c(c(O)c1CCCCCC(=O)O)C(=O)OC2`, the concentration for half-maximal inhibition (IC50) in test [4] is 1.6 µM; in [5] it was 4.3 µM; in test [9] it was 0.94 µM; in test [13] it was 2.5 µM.

With `COc1c(C)c2c(c(O)c1CC1CC1(C)CCC(=O)O)C(=O)OC2` (stereo unspecified), the IC50 came to 4.3 µM in test [4], 1.7 µM in [5], 1.1 µM in test [9] and 3.8 µM in [13].

For `COc1c(C)c2c(c(O)c1C/C=C/CCC(=O)O)C(=O)OC2`, the half-inhibitory concentration (IC50) in test [4], in [5] and in test [13] was 4.8 µM throughout.

`COc1c(C)c2c(c(O)c1C/C=C(\C)CCC(=O)O)C(=O)OC2` [MYCOPHENOLIC ACID]: the PPM in test [20] was 308 PPM; in test [21] it was 264. Further, the 50% inhibitory concentration (IC50) is 0.06 µM in test [4], 0.02 µM in [5], 0.02 µM in [9] and 0.06 µM in test [13]. Besides, the PFC/spleen is 45333 in [22] and 36027 in test [23]. For the same molecule, the Inhibition in test [24] is 65% and 44%; in test [15] (25 mg/kg) it was 69% and 46%.

For the molecule `COc1c(C)c2c(c(O)c1C/C=C/CCCC(=O)O)C(=O)OC2`, the IC50 in test [4], in test [5] and in test [13] was greater than 10 µM in each case.

Take `COc1c(C)c2c(c(O)c1CSCCC(=O)O)C(=O)OC2`: the IC50 in test [4] was greater than 10 µM; in test [5], greater than 10 µM; in [9] it was 10.9 µM; in test [13], greater than 10 µM.

Take `COc1c(C)c2c(c(O)c1CC#CCCC(=O)O)C(=O)OC2`: the IC50 in test [4] worked out at 7.5 µM; in test [5], 2.4 µM; in test [9], 2.6 µM; in test [13], 4.8 µM.

For `COc1c(C)c2c(c(O)c1CSCCCC(=O)O)C(=O)OC2`, the half-maximal inhibitory concentration (IC50) in test [4] was greater than 10 µM; in [5], greater than 10 µM; in test [9], 22.7 µM; in [13] it was greater than 10 µM.

Take `COc1c(C)c2c(c(O)c1CC1C(F)(F)C1(C)CCC(=O)O)C(=O)OC2` (stereo unspecified): the IC50 in test [4] came out at 10 µM; in test [5], 2.8 µM; in [9] it was 2.6 µM; in [13] it was 3.1 µM.

Turning to `COc1c(C)c2c(c(O)c1CCCCCCC(=O)O)C(=O)OC2`, the IC50 was greater than 10 µM in test [4], greater than 10 µM in test [5], 1.8 µM in [9] and greater than 10 µM in test [13].
